Test results reported in ChEMBL document CHEMBL2040727, “Substituted thiazoles VI. Synthesis and antitumor activity of new 2-acetamido- and 2 or 3-propanamido-thiazole analogs” (2012).

Key:
Type in all cases: functional
K562 = assay: Growth inhibition of human K562 cells at 10 uM after 48 hrs by coulter counter analysis; conditions: K562, 48 h, read-out: GI
Summary of the method: (§1)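 Single-dose NCI 60-line panel screen of test compounds. Cells grown in RPMI 1640 with 10% FBS. Compounds dissolved in DMSO, then diluted in phosphate buffer saline (final DMSO below 1%). Wells run in duplicate at 6 × 10⁴ cells/ml. Controls held PBS and DMSO at matching dilutions. Incubation 48 h at 37 °C under humidified 5% CO2. Cells diluted tenfold in saline and counted by Coulter counter. Percent growth inhibition taken from mean-graph of treated-cell growth.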

MOLT-4 = assay: Growth inhibition of human MOLT4 cells at 10 uM after 48 hrs by coulter counter analysis; conditions: MOLT-4, 48 h, read-out: GI; summary of the method: as §1
A549 = assay: Growth inhibition of human A549/ATCC cells at 10 uM after 48 hrs by coulter counter analysis; conditions: A549, 48 h, read-out: GI; summary of the method: as §1
EKVX = assay: Growth inhibition of human EKVX cells at 10 uM after 48 hrs by coulter counter analysis; conditions: read-out: GI; summary of the method: as §1
HOP-62 = assay: Growth inhibition of human HOP62 cells at 10 uM after 48 hrs by coulter counter analysis; conditions: HOP-62, 48 h, read-out: GI; summary of the method: as §1
HOP-92 = assay: Growth inhibition of human HOP92 cells at 10 uM after 48 hrs by coulter counter analysis; conditions: HOP-92, 48 h, read-out: GI; summary of the method: as §1
NCI-H23 = assay: Growth inhibition of human NCI-H23 cells at 10 uM after 48 hrs by coulter counter analysis; conditions: NCI-H23, 48 h, read-out: GI; summary of the method: as §1
NCI-H322M = assay: Growth inhibition of human NCI-H322M cells at 10 uM after 48 hrs by coulter counter analysis; conditions: read-out: GI; summary of the method: as §1
NCI-H522 = assay: Growth inhibition of human NCI-H522 cells at 10 uM after 48 hrs by coulter counter analysis; conditions: NCI-H522, 48 h, read-out: GI; summary of the method: as §1
HCC 2998 = assay: Growth inhibition of human HCC2998 cells at 10 uM after 48 hrs by coulter counter analysis; conditions: HCC 2998, 48 h, read-out: GI; summary of the method: as §1
HT-29 = assay: Growth inhibition of human HT-29 cells at 10 uM after 48 hrs by coulter counter analysis; conditions: HT-29, 48 h, read-out: GI; summary of the method: as §1
SW-620 = assay: Growth inhibition of human SW620 cells at 10 uM after 48 hrs by coulter counter analysis; conditions: SW-620, 48 h, read-out: GI
Summary of the method: (§2)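 Single-dose screen in the NCI 60 cell line panel. Cells grown in RPMI 1640 with 10% FBS. Compounds dissolved in DMSO and diluted in phosphate buffered saline, final DMSO under 1%. Duplicate wells seeded from culture at 6 × 10⁴ cells/ml. Incubated 48 h at 37 °C, humidified, 5% CO2. Cells diluted tenfold in saline and Coulter-counted. Percent growth inhibition computed against PBS/DMSO controls.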

SF-268 = assay: Growth inhibition of human SF268 cells at 10 uM after 48 hrs by coulter counter analysis; conditions: SF-268, 48 h, read-out: GI; summary of the method: as §1
SF-295 = assay: Growth inhibition of human SF295 cells at 10 uM after 48 hrs by coulter counter analysis; conditions: SF-295, 48 h, read-out: GI; summary of the method: as §1
SNB-19 = assay: Growth inhibition of human SNB19 cells at 10 uM after 48 hrs by coulter counter analysis; conditions: SNB-19, 48 h, read-out: GI; summary of the method: as §1
SNB-75 = assay: Growth inhibition of human SNB75 cells at 10 uM after 48 hrs by coulter counter analysis; conditions: SNB-75, 48 h, read-out: GI; summary of the method: as §2
LOX IMVI = assay: Growth inhibition of human LOXIMVI cells at 10 uM after 48 hrs by coulter counter analysis; conditions: read-out: GI; summary of the method: as §1
Malme-3M = assay: Growth inhibition of human MALME-3M cells at 10 uM after 48 hrs by coulter counter analysis; conditions: read-out: GI; summary of the method: as §1
M14 = assay: Growth inhibition of human M14 cells at 10 uM after 48 hrs by coulter counter analysis; conditions: M14, 48 h, read-out: GI; summary of the method: as §1
MDA-MB-435 = assay: Growth inhibition of human MDA-MB-435 cells at 10 uM after 48 hrs by coulter counter analysis; conditions: MDA-MB-435, 48 h, read-out: GI; summary of the method: as §1
SK-MEL-2 = assay: Growth inhibition of human SK-MEL-2 cells at 10 uM after 48 hrs by coulter counter analysis; conditions: SK-MEL-2, 48 h, read-out: GI; summary of the method: as §1
SK-MEL-5 = assay: Growth inhibition of human SK-MEL-5 cells at 10 uM after 48 hrs by coulter counter analysis; conditions: SK-MEL-5, 48 h, read-out: GI; summary of the method: as §1
UACC-62 = assay: Growth inhibition of human UACC62 cells at 10 uM after 48 hrs by coulter counter analysis; conditions: UACC-62, 48 h, read-out: GI; summary of the method: as §2
IGROV-1 = assay: Growth inhibition of human IGROV1 cells at 10 uM after 48 hrs by coulter counter analysis; conditions: IGROV-1, 48 h, read-out: GI; summary of the method: as §1
OVCAR-3 = assay: Growth inhibition of human OVCAR3 cells at 10 uM after 48 hrs by coulter counter analysis; conditions: OVCAR-3, 48 h, read-out: GI; summary of the method: as §1
OVCAR-5 = assay: Growth inhibition of human OVCAR5 cells at 10 uM after 48 hrs by coulter counter analysis; conditions: OVCAR-5, 48 h, read-out: GI; summary of the method: as §1
OVCAR-8 = assay: Growth inhibition of human OVCAR8 cells at 10 uM after 48 hrs by coulter counter analysis; conditions: OVCAR-8, 48 h, read-out: GI; summary of the method: as §1
[1] = Growth inhibition of human NCI-ADR-RES cells at 10 uM after 48 hrs by coulter counter analysis; conditions: read-out: GI; summary of the method: as §1
786-0 = assay: Growth inhibition of human 786-0 cells at 10 uM after 48 hrs by coulter counter analysis; conditions: 786-0, 48 h, read-out: GI; summary of the method: as §1
A498 = assay: Growth inhibition of human A498 cells at 10 uM after 48 hrs by coulter counter analysis; conditions: A498, 48 h, read-out: GI; summary of the method: as §1
ACHN = assay: Growth inhibition of human ACHN cells at 10 uM after 48 hrs by coulter counter analysis; conditions: read-out: GI; summary of the method: as §1
SN12C = assay: Growth inhibition of human SN12C cells at 10 uM after 48 hrs by coulter counter analysis; conditions: read-out: GI; summary of the method: as §1
DU-145 = assay: Growth inhibition of human DU145 cells at 10 uM after 48 hrs by coulter counter analysis; conditions: DU-145, 48 h, read-out: GI; summary of the method: as §1
MCF7 = assay: Growth inhibition of human MCF7 cells at 10 uM after 48 hrs by coulter counter analysis; conditions: MCF7, 48 h, read-out: GI; summary of the method: as §1
[2] = Growth inhibition of human Hs 578T cells at 10 uM after 48 hrs by coulter counter analysis; conditions: read-out: GI; summary of the method: as §1
T47D = assay: Growth inhibition of human T47D cells at 10 uM after 48 hrs by coulter counter analysis; conditions: read-out: GI; summary of the method: as §2
CCRF-CEM = assay: Growth inhibition of human CCRF-CEM cells at 10 uM after 48 hrs by coulter counter analysis; conditions: read-out: GI; summary of the method: as §1

Row | Structure (SMILES) | inhibition of growth at 10 µM (K562) [%] | inhibition of growth at 10 µM (MOLT-4) [%] | inhibition of growth at 10 µM (A549) [%] | inhibition of growth at 10 µM (EKVX) [%] | inhibition of growth at 10 µM (HOP-62) [%] | inhibition of growth at 10 µM (HOP-92) [%] | inhibition of growth at 10 µM (NCI-H23) [%] | inhibition of growth at 10 µM (NCI-H322M) [%] | inhibition of growth at 10 µM (NCI-H522) [%] | inhibition of growth at 10 µM (HCC 2998) [%] | inhibition of growth at 10 µM (HT-29) [%] | inhibition of growth at 10 µM (SW-620) [%] | inhibition of growth at 10 µM (SF-268) [%] | inhibition of growth at 10 µM (SF-295) [%] | inhibition of growth at 10 µM (SNB-19) [%] | inhibition of growth at 10 µM (SNB-75) [%] | inhibition of growth at 10 µM (LOX IMVI) [%] | inhibition of growth at 10 µM (Malme-3M) [%] | inhibition of growth at 10 µM (M14) [%] | inhibition of growth at 10 µM (MDA-MB-435) [%] | other results
1 | Cc1csc(NC(=O)C(C)N2CCN(c3ccccc3)CC2)n1 (centres undefined) | < 10 | < 10 | < 10 | < 10 | < 10 | < 10 | < 10 | < 10 | < 10 | < 10 | < 10 | < 10 | < 10 | < 10 | < 10 | 24 | < 10 | < 10 | < 10 | < 10 | inhibition of growth at 10 µM (SK-MEL-2): < 10%; inhibition of growth at 10 µM (SK-MEL-5): < 10%; inhibition of growth at 10 µM (UACC-62): < 10%; inhibition of growth at 10 µM (IGROV-1): < 10%; inhibition of growth at 10 µM (OVCAR-3): < 10%; inhibition of growth at 10 µM (OVCAR-5): < 10%; inhibition of growth at 10 µM (OVCAR-8): < 10%; inhibition of growth at 10 µM [1]: < 10%; inhibition of growth at 10 µM (786-0): < 10%; inhibition of growth at 10 µM (A498): < 10%; inhibition of growth at 10 µM (ACHN): < 10%; inhibition of growth at 10 µM (SN12C): < 10%; inhibition of growth at 10 µM (DU-145): < 10%; inhibition of growth at 10 µM (MCF7): < 10%; inhibition of growth at 10 µM [2]: < 10%; inhibition of growth at 10 µM (T47D): < 10%; inhibition of growth at 10 µM (CCRF-CEM): < 10%
2 | CCOC(=O)c1sc(NC(=O)C(C)N(CC)CC)nc1C (centres undefined) | < 10 | < 10 | < 10 | < 10 | < 10 | < 10 | < 10 | < 10 | < 10 | < 10 | < 10 | < 10 | < 10 | < 10 | < 10 | 16.4 | < 10 | < 10 | < 10 | < 10 | inhibition of growth at 10 µM (SK-MEL-2): < 10%; inhibition of growth at 10 µM (SK-MEL-5): < 10%; inhibition of growth at 10 µM (UACC-62): < 10%; inhibition of growth at 10 µM (IGROV-1): < 10%; inhibition of growth at 10 µM (OVCAR-3): < 10%; inhibition of growth at 10 µM (OVCAR-5): < 10%; inhibition of growth at 10 µM (OVCAR-8): < 10%; inhibition of growth at 10 µM [1]: < 10%; inhibition of growth at 10 µM (786-0): < 10%; inhibition of growth at 10 µM (A498): < 10%; inhibition of growth at 10 µM (ACHN): < 10%; inhibition of growth at 10 µM (SN12C): < 10%; inhibition of growth at 10 µM (DU-145): < 10%; inhibition of growth at 10 µM (MCF7): < 10%; inhibition of growth at 10 µM [2]: < 10%; inhibition of growth at 10 µM (T47D): < 10%; inhibition of growth at 10 µM (CCRF-CEM): < 10%
